Myeloid diff MLP: induction of myeloid progenitor differentiation, primary screen, cell-based, flow cytometry, MLPCN library | ER-HoxA9 myeloid progenitors, lysozyme-GFP differentiation | calls only at 10 µM | actives 1% (n = 360,000) | AID 624256, 2012;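 active = normalized GFP-positive differentiation at or above the plate's own cutoff, the solvent-only control mean plus 3 SD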;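 also: cells exposed to compound for four days before flow analysis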
SKN-1 block: suppressors of acrylamide-induced Pgst-4::GFP reporter in worms, primary screen, SKN-1 inhibitor project, whole organism, uHTS, GFP/RFP fluorescence ratio, strain VP596 | C. elegans VP596 Pgst-4::GFP/RFP ratio, 24 h | inhibition, % at 21.8 µM | actives 0.49% (n = 360,000) | AID 624304, 2012;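 active = interference check ratio from 0.5 to 1.5 plus GFP to RFP signal ratio inhibition reaching or exceeding a fixed threshold, cut at about 30% in these data, passing the limit was not always enough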
GRK2 inh: compounds blocking aptamer binding on GRK2 – biochemical, human GRK2, bead flow cytometry, HTS, primary screen. FAM-aptamer displacement from GRK2. inhibition of aptamer binding, % at 10 µM. actives 0.59% (n = 330,000). AID 488847, 2010;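 active = inhibition of aptamer binding above 40%, roughly 3 SD of noise, on plates passing a quality check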;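 also: median bead fluorescence of bound FAM aptamer so fluorescent compounds give negative values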
Rin1-Abl PPI inh: inhibitors of Rin1-Abl protein binding, primary screen, biochemical, TR-FRET. Tyrosine-protein kinase ABL1 (Homo sapiens) + Ras and Rab interactor 1 (Homo sapiens), …. inhibition, % at 7.35 µM. actives 0.4% (n = 360,000). AID 588664, 2011; in the data active = inhibition above about 5%, passing the limit was not always enough
Rce1 inhib: yeast Rce1p protease inhibitors, primary screen, biochemical, fluorescence, cell-free homogeneous | CAAX prenyl protease 2 (Saccharomyces cerevisiae (strain ATCC 204508 / S288c)), Q03530 | yeast membranes, quenched prenylated peptide cleavage fluorescence | calls only | actives 0.27% (n = 290,000);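 active = fall in fluorescence gain of 50% or more versus controls, with final raw signal at or below 3038400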;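 also: plate controls were neutral control wells for no effect and wells lacking membranes for full effect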
T cell HTS: modulators of CD8 T cell-vesicle binding, primary screen, mouse 2C CD8+ T cells, flow cytometry; actives 0.068% (n = 330,000); response (vesicle binding), % at 7 µM; 2C CD8+ T cell-vesicle binding; hits give low values; AID 2052, 2009;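 active = response, share of CD8 T cells binding vesicles, and their 90th percentile fluorescence all below set limits, cut at about 80% in these data, passing the limit was not always enough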;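 also: values below 100% mean blocked vesicle binding to the CD8+ T cells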
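Also added: QL9-peptide-loaded Drosophila micro-vesicles bearing Ld, ICAM-1 and B7-1; Test system: purified 2C TCR transgenic mouse naive CD8+ T cells; Measured by: cytometric PE anti-B7-1 and Alexa647 anti-CD8 signals after 1% paraformaldehyde fixation; Timing: binding step 1.5 h, 37 °C, antibody labelling 20 min, ice.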
Numbers without * were called inactive; i = inactive; · = no result given; + = active, no number. Most compounds without a hit are left out; they make up all but 2.6% or so of the library.

SMILES | Myeloid diff MLP | SKN-1 block | GRK2 inh | Rin1-Abl PPI inh | Rce1 inhib | T cell HTS
O=C1C2CCC(C2)C1CN1CCOCC1 (centres undefined) | i | 2 | · | 5 | · | ·
COc1ccc(-c2nc3nc(N)nn3cc2C)cc1F | i | -2 | 3 | -1 | i | 282
O=c1[nH]c(Nc2ccccn2)cc2ccccc12 | i | 14 | 1 | 1 | + | 358
CC(O)(c1cccc(F)c1)c1nc(-c2cccc3cccnc23)cs1 (centres undefined) | i | 3 | · | -3 | · | ·
CC1(C)CC(=O)C(C=Nc2ccc(N)cc2)=C(O)C1 | + | 14 | 1 | 1 | i | 299
O=Cc1ccc(C(=O)OCC(=O)Nc2ccc(F)cc2F)cc1 | i | -8 | 1 | 3 | i | 331
Cc1ccc(O)c(CNc2cnc3ccccc3c2)c1 | i | 5 | 1 | 1 | + | 179
C#CCN1C(=O)S/C(=C/C=C/c2ccc(N(C)C)cc2)C1=O | i | 47* | 0 | -2 | · | 282
CN1CCN(CCCOc2ccc(-c3ccccc3)cc2)CC1 | i | -11 | 0 | -2 | i | 280
CCOC(=O)C1=C(CSc2nc(CC)c(C)cc2C#N)OC(N)=C(C#N)C1c1ccc(OC)cc1 (centres undefined) | + | 6 | 0 | 3 | i | 670
COc1ccc(C2=NN(C(=O)c3ccccc3)C(c3ccc(OC)c(OC)c3)C2)cc1OC (centres undefined) | i | -8 | · | -1 | i | ·
COC(=O)c1cc(OC)nc(OC)c1 | i | 10 | 0 | -2 | i | 166
CCCCn1c(=N)n(CC(O)COc2cccc(C)c2)c2ccccc21 (centres undefined) | + | 30 | 0 | 0 | i | 349
CN(C(=O)COC(=O)C1c2ccccc2Oc2ccccc21)C1CCS(=O)(=O)C1 (centres undefined) | i | 48* | 5 | -1 | i | 330
O=C(Nc1ccc(Br)cc1Cl)c1cnccn1 | i | 61* | 14 | -5 | i | 478
COc1ccc(CNC(=O)CCS(=O)(=O)c2ccc3c(c2)NC(=O)C(C)S3)cc1 (centres undefined) | i | -9 | 23 | 8 | i | 523
CCOc1ccc2nc(N/C(N)=N/C(=S)Nc3ccc(C)c(C)c3)nc(C)c2c1 | i | -3 | 94* | -1 | i | i
COc1ccc(N2C(=O)[C@@H]3C(c4cccnc4)=NO[C@@H]3C2=O)cc1 | i | 7 | 3 | 2 | i | 198
COc1ccc(C)cc1CN1C(=O)c2ccccc2C1=O | i | 2 | 3 | 4 | i | 212
O=C1S/C(=C\c2ccc(N3CCOCC3)o2)C(=O)N1Cc1c(F)cccc1Cl | i | 4 | 0 | 1 | i | i
COc1cnn(-c2ccc(C)cc2)c(=O)c1Cl | i | 10 | 1 | -4 | i | 156
Cc1cc(C)n2nc(SCCC(=O)NCc3ccccc3)nc2n1 | i | 1 | 0 | -2 | i | 290
Cc1cccn2c(=O)c(/C=C(\C#N)C(=O)NCc3ccco3)c(N3CCCCC3)nc12 | + | 9 | 0 | 0 | i | 303
Cc1cc(/C=C2/C(=O)N(C)C(=S)N2C)c(C)n1C1CC1 | + | 20 | 1 | 2 | · | 117
COCc1c(C(=O)OCC(=O)NCc2ccco2)oc2ccccc12 | i | 5 | 0 | 4 | · | 386
CC1=C/C(=C\c2ccc(Br)o2)C(=O)O1 | i | -3 | 96* | 2 | i | 188
